Results taken from ChEMBL document CHEMBL4396897, “Potent 5-Cyano-6-phenyl-pyrimidin-Based Derivatives Targeting DCN1-UBE2M Interaction” (J Med Chem, 2019).
The source made the active and inactive calls. No cut-off for these calls is given here.

What was measured:
PC-3 = assay: Antiproliferative activity against human PC3 after 72 hrs by MTT assay; format: functional, cell-based; details: PC-3, 72 h
Method in brief: (§1)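 MTT viability assay: cells seeded at 2~5×10^3 per well, exposed to serial dilutions of compound for 72h, then MTT (5 mg/mL in PBS) added for 4h at 37°C. Formazan dissolved in DMSO and read at 490nm. IC50 reported as mean ± SD of three independent experiments.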

MCF7 = assay: Antiproliferative activity against human MCF7 after 72 hrs by MTT assay; format: functional, cell-based; details: MCF7, 72 h; method in brief: as §1
DCN1-like protein 1 [1] = molecular target: T1, DCN1-like protein 1 (Homo sapiens, UniProt Q96GG9); assay: Binding affinity to N-terminal GST tagged recombinant human DCN1 (58 to 259 residues) expressed in Escherichia coli BL21(DE3) assessed as reduction in DCN1-FAM-labelled N-terminal acetylated UBE2M (1 to 21 residues) protein-protein interaction after 30 mins by HTRF assay
SMMC-7721 = assay: Antiproliferative activity against human SMMC7721 after 72 hrs by MTT assay; format: functional, cell-based; details: SMMC-7721, 72 h; method in brief: as §1
DCN1-like protein 1 [2] = molecular target: T1, DCN1-like protein 1; assay: Binding affinity to N-terminal His6-tagged recombinant human DCN1 expressed in Escherichia coli BL21-AI assessed as reduction in DCN1-FAM-labelled N-terminal acetylated UBE2M (1 to 12 residues) protein-protein interaction after 30 mins by fluorescence polarization competitive binding assay
PC-9 = assay: Antiproliferative activity against human PC9 by MTT assay; format: functional, cell-based; method in brief: as §1
KYSE-70 cell line = assay: Antiproliferative activity against human KYSE-70 after 72 hrs by MTT assay; format: functional, cell-based; details: KYSE-70, 72 h; method in brief: as §1
[3] = molecular target: DCN1-like protein 1/NEDD8-conjugating enzyme Ubc12 (Homo sapiens) (UniProt Q96GG9+P61081); assay: Inhibition of DCN1-UBE2M protein-protein interaction in human NCI-H1975 cells assessed as stabilization of DCN1 at 10 uM incubated for 5 hrs at 53 degC by cellular thermal shift assay; format: cell-based
Method in brief: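 H1975 cells exposed to 10µM compound or 1‰ DMSO for 3-5h (5h in legend), collected, aliquoted and heated 10 min across 43–61°C. Cells lysed by three liquid-nitrogen freeze-thaw cycles and centrifuged at 12,000×g for 20 min. Soluble DCN1 in supernatant quantified by Western blot band intensity; at least three experiments.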

T1 sequence (Q96GG9 whole entry, the tested form may be a part): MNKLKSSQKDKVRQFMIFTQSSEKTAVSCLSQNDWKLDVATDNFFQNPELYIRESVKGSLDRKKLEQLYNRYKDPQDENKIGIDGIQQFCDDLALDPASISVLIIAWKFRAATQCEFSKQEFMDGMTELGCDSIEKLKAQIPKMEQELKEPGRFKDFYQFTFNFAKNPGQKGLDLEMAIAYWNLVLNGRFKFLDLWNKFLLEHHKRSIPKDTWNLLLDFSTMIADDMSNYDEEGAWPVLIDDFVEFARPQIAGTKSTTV
Sequence of DCN1-like protein 1/NEDD8-conjugating enzyme Ubc12 (Homo sapiens) (P61081 whole entry, looked up): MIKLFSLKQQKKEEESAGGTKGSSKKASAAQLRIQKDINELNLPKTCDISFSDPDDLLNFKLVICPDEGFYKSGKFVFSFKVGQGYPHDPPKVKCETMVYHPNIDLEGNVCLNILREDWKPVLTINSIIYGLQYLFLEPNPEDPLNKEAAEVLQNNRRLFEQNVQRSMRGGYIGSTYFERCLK
Sequence of DCN1-like protein 1/NEDD8-conjugating enzyme Ubc12 (Homo sapiens) (Q96GG9 whole entry, looked up): as the sequence (Q96GG9 whole entry, the tested form may be a part) above

Row | IC50 (PC-3) [µM] | IC50 (MCF7) [µM] | IC50 (DCN1-like protein 1 [1]) [µM] | IC50 (SMMC-7721) [µM] | IC50 (DCN1-like protein 1 [2]) [µM] | IC50 (PC-9) [µM] | inhibition [3] | Structure (SMILES) | IC50 (KYSE-70 cell line) [µM]
1 | 7.17 | 6.18 | 0.123 | 7.34 | 0.0635 | 5.3 | – | C#CCSc1nc(Sc2nnnn2CCN(C)C)c(C#N)c(-c2ccc(Cl)cc2)n1 | 6.56
2 | – | – | 0.25 | – | 0.36 | – | – | C#CCSc1nc(Sc2nnnn2C)c(C#N)c(-c2cc(OC)c(OC)c(OC)c2)n1 | –
3 | – | – | 0.066 | – | 0.196 | – | – | C#CCSc1nc(Sc2ccc(N)s2)c(C#N)c(-c2cc(OC)c(OC)c(OC)c2)n1 | –
4 | – | – | 0.172 | – | 0.391 | – | – | C#CCSc1nc(Sc2nnnn2CCN(C)C)c(C#N)c(-c2ccc(Cl)c(Cl)c2)n1 | –
5 | – | – | > 10 | – | > 20 | – | – | C#CCSc1nc(Sc2nnnn2C)c(C#N)c(-c2ccc[nH]2)n1 | –
6 | > 20 | > 20 | > 10 | > 20 | > 20 | > 20 | – | C#CCSc1nc(Sc2nccs2)c(C#N)c(-c2ccc[nH]2)n1 | > 20
7 | – | – | 1.06 | – | 1.48 | – | – | C#CCSc1nc(Sc2nccs2)c(C#N)c(-c2ccncc2)n1 | –
8 | 25.3 | 10.2 | – | 16.2 | – | 5.59 | – | C=CC(=O)Nc1ccccc1CN(C(=O)Nc1cccc(C(F)(F)F)c1)C1CCN(C(C)CCC)CC1 (centres undefined) | 17.9
9 | – | – | 0.12 | – | 0.109 | – | – | C#CCSc1nc(Sc2nnnn2CCN(C)C)c(C#N)c(-c2ccc(C)cc2)n1 | –
10 | – | – | > 10 | – | > 10 | – | – | C#CCSc1nc(Nc2cccc(C(F)(F)F)c2)c(C#N)c(-c2cc(OC)c(OC)c(OC)c2)n1 | –
11 | > 20 | > 20 | > 5 | > 20 | 1.22 | > 20 | – | C#CCSc1nc(Sc2nc[nH]n2)c(C#N)c(-c2cc(OC)c(OC)c(OC)c2)n1 | > 20
12 | > 10 | > 10 | > 2.5 | > 20 | > 10 | > 20 | – | C#CCSc1nc(Sc2ccccn2)c(C#N)c(-c2cc(OC)c(OC)c(OC)c2)n1 | > 10
13 | – | – | > 10 | – | > 10 | – | – | C=CCSc1nc(Sc2nccs2)c(C#N)c(-c2ccc(Cl)cc2)n1 | –
14 | – | – | 0.82 | – | 1.25 | – | – | C#CCSc1nc(Sc2nnnn2C)c(C#N)c(-c2ccc3oc(=O)ccc3c2)n1 | –
15 | > 20 | > 20 | > 5 | > 20 | > 10 | > 20 | – | C#CCSc1nc(Sc2nc3ccccc3s2)c(C#N)c(-c2cc(OC)c(OC)c(OC)c2)n1 | > 20
16 | > 20 | > 20 | > 10 | > 20 | > 10 | > 20 | inactive | C#CCSc1nc(Sc2nc(C)cs2)c(C#N)c(-c2cc(OC)c(OC)c(OC)c2)n1 | > 20
17 | – | – | 0.199 | – | 0.591 | – | – | C#CCSc1nc(Sc2nnnn2CCN(C)C)c(C#N)c(-c2cc(OC)c(OC)c(OC)c2)n1 | –
18 | – | – | 0.134 | – | 0.153 | – | – | C#CCSc1nc(Sc2nnc(C)s2)c(C#N)c(-c2cc(OC)c(OC)c(OC)c2)n1 | –
19 | – | – | 0.815 | – | 0.666 | – | – | C#CCSc1nc(Sc2nnnn2CCN(C)C)c(C#N)c(-c2ccc3oc(=O)ccc3c2)n1 | –
20 | – | – | > 5 | – | > 10 | – | – | C#CCSc1nc(-c2cc(OC)c(OC)c(OC)c2)c(C#N)c(N2CCCCC2)n1 | –
21 | – | – | 1.02 | – | 3.15 | – | – | C#CCSc1nc(Sc2nnnn2C)c(C#N)c(-c2cccc(OC)c2)n1 | –
22 | – | – | > 10 | – | > 10 | – | – | N#Cc1c(Sc2nccs2)nc(SCc2cn(Cc3ccccc3)nn2)nc1-c1ccc(Cl)cc1 | –
23 | – | – | > 10 | – | > 20 | – | – | C#CCSc1nc(Sc2nnnn2C)c(C#N)c(-c2cccs2)n1 | –

Row | IC50 (PC-3) [µM] | IC50 (MCF7) [µM] | IC50 (DCN1-like protein 1 [1]) [µM] | IC50 (SMMC-7721) [µM] | IC50 (DCN1-like protein 1 [2]) [µM] | IC50 (PC-9) [µM] | inhibition [3] | Structure (SMILES) | IC50 (KYSE-70 cell line) [µM]
24 | – | – | > 10 | – | > 20 | – | – | C#CCSc1nc(Sc2nnnn2C)c(C#N)c(-c2c[nH]c3ccccc23)n1 | –
25 | – | – | 0.291 | – | 0.644 | – | – | C#CCSc1nc(Sc2nnnn2C)c(C#N)c(-c2cccc(Cl)c2)n1 | –
26 | – | – | > 10 | – | > 10 | – | – | CCCSc1nc(Sc2nccs2)c(C#N)c(-c2ccc(Cl)cc2)n1 | –
27 | – | – | 0.077 | – | 0.141 | – | – | C#CCSc1nc(Sc2nccs2)c(C#N)c(-c2cc(OC)c(OC)c(OC)c2)n1 | –
28 | – | – | > 10 | – | > 10 | – | – | C#CCSc1nc(Nc2nnnn2C)c(C#N)c(-c2cc(OC)c(OC)c(OC)c2)n1 | –
29 | > 20 | > 20 | > 10 | > 20 | > 10 | > 20 | – | C#CCSc1nc(Sc2nc(C)c(C)s2)c(C#N)c(-c2cc(OC)c(OC)c(OC)c2)n1 | > 20
30 | – | – | > 5 | – | > 10 | – | – | C#CCSc1nc(-c2cc(OC)c(OC)c(OC)c2)c(C#N)c(N2CCSCC2)n1 | –
31 | – | – | > 20 | – | > 20 | – | – | C#CCSc1nc(Sc2nnnn2C)c(C#N)c(-c2ccccc2)n1 | –
32 | – | – | 0.369 | – | 1.09 | – | – | C#CCSc1nc(Sc2nnnn2C)c(C#N)c(-c2ccc(C(C)C)cc2)n1 | –
33 | 3.62 | 3.23 | 0.096 | 6.04 | 0.0366 | 4.13 | – | C#CCSc1nc(Sc2nccs2)c(C#N)c(-c2ccc(Cl)cc2)n1 | 5.35
34 | – | – | 0.112 | – | 0.063 | – | – | C#CCSc1nc(Sc2nccs2)c(C#N)c(-c2ccc(Cl)c(Cl)c2)n1 | –
35 | – | – | > 10 | – | > 10 | – | – | C#CCSc1nc(Nc2ccc(OC)cc2)c(C#N)c(-c2cc(OC)c(OC)c(OC)c2)n1 | –
36 | – | – | 0.202 | – | 0.789 | – | – | C#CCSc1nc(Sc2nccs2)c(C#N)c(-c2ccc3oc(=O)ccc3c2)n1 | –
37 | – | – | > 5 | – | > 10 | – | – | C#CCSc1nc(-c2cc(OC)c(OC)c(OC)c2)c(C#N)c(N2CCNCC2)n1 | –
38 | – | – | > 2.5 | – | > 10 | – | – | C#CCSc1nc(Sc2nccn2C)c(C#N)c(-c2cc(OC)c(OC)c(OC)c2)n1 | –
39 | – | – | 0.14 | – | 0.362 | – | – | C#CCSc1nc(Sc2nccs2)c(C#N)c(-c2cccc(Cl)c2)n1 | –
40 | – | – | 0.339 | – | 0.943 | – | – | C#CCSc1nc(Sc2nnnn2C)c(C#N)c(-c2ccc(Cl)c(Cl)c2)n1 | –
41 | 8.53 | 11.6 | 0.189 | 3.99 | 0.552 | 12.1 | – | C#CCSc1nc(Sc2nccs2)c(C#N)c(-c2ccc(Br)cc2)n1 | 10.9
42 | – | – | 0.107 | – | 0.821 | – | – | C#CCSc1nc(Sc2nnc(N)s2)c(C#N)c(-c2cc(OC)c(OC)c(OC)c2)n1 | –
43 | – | – | > 10 | – | > 10 | – | – | C#CCSc1nc(-c2cc(OC)c(OC)c(OC)c2)c(C#N)c(N2CCOCC2)n1 | –
44 | 3.54 | 4.12 | 0.38 | 8.64 | 0.106 | 6.48 | – | C#CCSc1nc(Sc2nnnn2CCN(C)C)c(C#N)c(-c2cccc(Cl)c2)n1 | 5.32
45 | – | – | 0.102 | – | 0.0785 | – | – | C#CCSc1nc(Sc2nnnn2C)c(C#N)c(-c2ccc(Cl)cc2)n1 | –
